Hits are enriched below; roughly 2.7% of the tested compounds scored in any of these assays.
PRMT1 inh: PRMT1 (human) inhibition, primary screen | actives 1.3% (n = 370,000) | inhibition, % at 2.79 µM | Q99873 | AID 652257 | recombinant PRMT1, activity-based probe fluorescence polarization;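 active = inhibition above about 21% made by adding two undisclosed values, limit read from the data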
SIAE inh: blocks human sialic acid acetylesterase; actives 0.69% (n = 370,000); inhibition, % at 9.66 µM; Q9HAT2; AID 1053197; SIAE FP-Rh probe binding, fluorescence polarization;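 active = inhibition above a cutoff: mean of compounds within the control limits plus 3 SD of those, cut at about 17% in these data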;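 note: 0% = plate median of compound wells and 100% = probe without SIAE protein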
Target sequence (Q9HAT2 whole entry, looked up): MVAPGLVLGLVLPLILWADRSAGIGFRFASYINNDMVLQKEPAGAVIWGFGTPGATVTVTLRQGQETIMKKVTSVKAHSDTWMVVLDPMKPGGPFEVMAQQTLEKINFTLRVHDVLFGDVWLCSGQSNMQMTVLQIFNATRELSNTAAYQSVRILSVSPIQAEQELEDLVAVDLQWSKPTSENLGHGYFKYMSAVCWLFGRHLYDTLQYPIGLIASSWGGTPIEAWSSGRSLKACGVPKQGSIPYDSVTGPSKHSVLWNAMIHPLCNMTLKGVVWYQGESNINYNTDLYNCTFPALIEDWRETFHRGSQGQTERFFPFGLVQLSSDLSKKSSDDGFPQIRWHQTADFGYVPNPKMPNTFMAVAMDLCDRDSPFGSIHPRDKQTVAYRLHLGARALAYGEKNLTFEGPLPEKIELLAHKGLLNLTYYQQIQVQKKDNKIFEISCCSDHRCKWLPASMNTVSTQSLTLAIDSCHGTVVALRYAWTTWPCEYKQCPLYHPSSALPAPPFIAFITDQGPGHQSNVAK
GSTO1 inh: GSTO1 inhibition, counter-screen for RBBP9 inhibitors. inhibition, % at 5.96 µM. actives 1.1% (n = 300,000). recombinant GSTO1, activity-based probe fluorescence polarization;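 active = inhibition above the campaign mean inhibition plus 3 SD, cut at about 35% in these data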;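 note: 0% = GSTO1-1 with DMSO and 100% = wells lacking GSTO1-1 enzyme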
PAD4 FP inh: PAD4 (human) enzyme inhibition. Q9UM07. recombinant PAD4, RCA probe fluorescence polarization. inhibition, % at 6.36 µM. actives 0.41% (n = 330,000);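 active = percent inhibition above a cutoff equal to the mean of all tested compounds plus 3 SD, cut at about 15% in these data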;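 note: 0% = PAD4 with RCA probe and DMSO and 100% = probe without PAD4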
RBBP9 inhibitor: human RBBP9 hydrolase inhibition; O75884; recombinant RBBP9, FP-Rh probe fluorescence polarization; inhibition, % at 7.94 µM; actives 0.2% (n = 220,000); AID 1515;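 active = inhibition above the campaign mean of all tested compounds plus 3 SD, cut at about 14% in these data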;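 note: plate controls were DMSO wells with RBBP9 for no effect and wells lacking RBBP9 protein for full effect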
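System: RBBP9 protein | Quantity: 2.5 µM RBBP9 dispensing solution, before mixing | Reagent: FP-Rh probe, 375 nM dispensing solution | Timing: Enzyme-compound preincubation 30 min, then probe labeling 45 min, 25 °C | Measured by: Fluorescence polarization | Read-out: % inhibition | Replication: One well per compound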
PRMT1 confirm: confirmation of human PRMT1 inhibitors; shares compounds with PRMT1 inh; recombinant His-PRMT1, activity-based probe fluorescence polarization; inhibition, % at 2.79 µM; actives 42% (n = 3,300); AID 687036;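 active = mean inhibition across replicates above the hit cutoff derived for the earlier primary screen, cut at about 22% in these data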
An asterisk follows results filed as active; . = no result given.

SMILES	PRMT1 inh	SIAE inh	GSTO1 inh	PAD4 FP inh	RBBP9 inhibitor	PRMT1 confirm
O=C1CCCC2=C1C(c1ccc(Br)cc1)c1c([nH]c(=S)[nH]c1=O)N2 (stereo not drawn)	49*	-13	-2	-9	-1	38*
O=C(NCCCO)NC12CC3CC(CC(C3)C1)C2	-5	4	11	-3	-3	.
CCCCN(C(=O)CC1CCCC1)c1c(N)n(CCC)c(=O)[nH]c1=O	0	3	.	-3	.	.
O=S(=O)(Nc1ccc(O)c(NS(=O)(=O)c2ccccc2)c1)c1ccccc1	31*	5	3	-2	.	12
CN(C)CCC(=O)C(Cc1ccccc1)c1ccccc1 (stereo not drawn)	42*	-4	-5	-2	.	32*
CC/C(=C/c1sc2ccccc2[n+]1CC)SC	66*	-2	0	-2	1	7
COc1cccc(C(=O)NC2C(=O)N3C(C(=O)O)=C(COC(C)=O)CSC23)c1 (stereo not drawn)	29*	5	.	3	.	34*
CC(=O)Nc1ccc(/C=C2\Sc3ccccc3C2=O)cc1	6	-11	-4	-1	3	.
COC1=C(N)C(=O)c2nc(C)ccc2C1=O	5	-3	.	.	.	.
C/C(Nc1ccc(F)cc1)=C(/C#N)C(N)=O	1	3	-1	-3	-1	.
O=C(CCCC(=O)OCC1CCCO1)OCC1CCCO1 (stereo not drawn)	2	-4	-7	-1	1	.
C#CCNC(=O)C[C@H]1C[C@@]2(C(=O)OC)C(=C[C@H](COCc3ccccc3)O[C@@H]2C)N(Cc2ccc3c(c2)OCO3)C1=O	5	8	.	.	.	.
CC(C)c1nnc(SCC(=O)NCCC2=CCCCC2)n1N	34*	1	-3	3	0	39*
O=C(COC(=O)c1cc[n+]([O-])cc1)Nc1ccc(SC(F)F)cc1	28*	-9	-11	-23	-2	19
O=C(NCCN1CCOCC1)c1ccc(Cl)cc1	-1	2	7	0	-1	.
O=C(NCc1cccnc1)c1cc(C2CCCN(C(=O)c3ccccn3)C2)on1 (stereo not drawn)	-1	1	.	.	.	.
NC(=O)C[n+]1cccc2ccccc21	55*	6	2	0	-2	10
O=C(OCC(=O)N1N=C(c2ccc(Cl)cc2)CC1c1ccco1)c1cccnc1 (stereo not drawn)	40*	-9	.	-3	.	8
COCCCn1c(=NC(C)=O)c(C#N)cc2c(=O)n3cccc(C)c3nc21	-3	11	-2	-7	-3	.
c1ccc(-c2cc3c(N4CCCC4)ncnc3s2)cc1	40*	-16	2	-3	-8	0
COCCCn1c(=NC(=O)c2ccccc2)c(C#N)cc2c(=O)n3cccc(C)c3nc21	31*	-6	-9	2	-2	-5
C[C@@H](C(=O)Nc1ccccc1N1CCOCC1)N1C(=O)C2CCCCC2C1=O (stereo partly drawn)	4	-1	.	-1	.	.
Cc1ccc(CN(CC2CCCO2)C(=O)CN2C(=O)C(C(C)C)Oc3ccccc32)o1 (stereo not drawn)	32*	-1	5	1	-5	12
CCOC(=O)c1c(C)nc(SCC(N)=O)c(C#N)c1-c1ccccc1	35*	4	-9	3	-2	-5
COC(=O)c1ccc(C)c(NC(=O)CSc2sc3c(O)cc(=O)[nH]c3c2C#N)c1	49*	-3	11	-6	.	10
SMILES	PRMT1 inh	SIAE inh	GSTO1 inh	PAD4 FP inh	RBBP9 inhibitor	PRMT1 confirm
Cc1cccc(N2C(=O)CC(Sc3nnc(C)s3)C2=O)c1 (stereo not drawn)	61*	5	-1	-4	-15	44*
O=C(C1CCCN(C2CC(=O)N(c3ccc(Cl)cc3)C2=O)C1)N1CCCC1 (stereo not drawn)	30*	-6	.	.	.	3
CSc1ccc(C(=S)N2CCN(Cc3ccccc3)CC2)cc1	32*	-8	-4	-2	-6	38*
CCOc1cc(/C=C2\SC(=S)N(C(C(=O)O)c3ccccc3)C2=O)ccc1O (stereo not drawn)	25*	-143	-171	-75	-67	-3
Cc1ccc(C2c3sc(=O)[nH]c3SC3C4CC(C5C(=O)N(C(C)C(=O)O)C(=O)C45)C23)cc1 (stereo not drawn)	59*	1	-1	9	-5	20
CCOC(=O)N1CCN(S(=O)(=O)c2ccc(C)cc2)CC1	4	-3	1	5	.	.
Cc1ccc(-c2cc(C(=O)NCc3ccco3)c3ccccc3n2)o1	48*	16	6	-5	-8	9
Oc1ccc(CNc2ccccc2Cl)c2cccnc12	56*	5	.	.	.	65*
CC1CCN(C2CC(=O)N(c3ccc(Br)cc3Br)C2=O)CC1 (stereo not drawn)	64*	-5	7	-3	2	16
O=C(Nc1ccc(F)cc1)Nc1nnc([C@@H]2C[C@H](O)[C@@H](CO)O2)s1	1	-3	.	.	.	.
O=C1c2ccccc2C(=O)N1CCCCSc1nnnn1-c1ccccc1	1	0	0	1	-11	.
CC(=Nc1ccccc1)C1=C(O)COC1=O	1	8	11	-9	2	.
O=C(CSc1ccccn1)c1ccc2c(c1)OCO2	3	-1	3	2	-3	.
O=C(c1ccc2ncsc2c1)N1CCN(c2ccccc2Cl)CC1	17	2	-3	0	1	.
NC(=O)C(c1ccc(Cl)cc1)c1ccc(Sc2ccccc2)nn1 (stereo not drawn)	-1	6	-7	-2	-1	.
Cc1cc(C)c(OCC(=O)Nc2ccc(S(=O)(=O)N3CCOCC3)cc2)c(C)c1	-4	-4	-1	0	.	.
O=C1CCCC2=C1C(c1cccc(Br)c1)n1nc(-c3ccco3)nc1N2 (stereo not drawn)	37*	-11	2	4	2	6
Cc1onc(-c2ccccc2)c1C(=O)N1CCN(S(=O)(=O)c2ccc3c(c2)OCCO3)CC1	-1	1	2	-1	-8	.
Cc1c(C(c2cc(O)ccc2O)c2c(C)n(C)n(-c3ccccc3)c2=O)c(=O)n(-c2ccccc2)n1C	33*	7	.	.	.	6
CCC(=O)OCCNc1cc(Sc2nc3ccccc3[nH]2)c2nonc2c1[N+](=O)[O-]	84*	-7	-17	-10	-5	76*
O=C(COc1c(CO)cc(Br)cc1CO)NC1CCCc2ccccc21 (stereo not drawn)	-2	-7	-14	1	-3	.
COC(=O)c1ccccc1NC(=O)CSc1ncccn1	-2	5	-1	2	2	.
C=CCn1c(NCCO)nc2sc3c(c2c1=O)CCC3	33*	-5	3	-4	-5	1
O=C(NC(=S)Nc1ccc(S(=O)(=O)Nc2nccs2)cc1)C1CC1	0	2	-4	-1	-4	.
COc1ccc2c(c1)CSC(c1ccccc1)C2=O (stereo not drawn)	53*	-11	.	.	.	30*
Cc1ccnc(N=O)c1	45*	7	.	-6	.	55*
COC(=O)c1cc(-c2ccc(C)o2)nc2ccccc12	42*	0	4	1	-4	24*

Bioassay records as filed in PubChem BioAssay.
